Key:
[1] = system: Canis familiaris; assay: Compound was tested for cardiovascular profile in conscious dogs at dose of 50 ug/kg po
[2] = system: Canis familiaris; assay: Compound was evaluated for percent increase in heart rate in anesthetized dogs; type: functional, Canis lupus familiaris
Method in brief: (§1)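 Mongrel dogs of either sex (7–14 kg), pentobarbital-anesthetized (35 mg/kg iv), ventilated, kept at 37–38 °C. Right ventricular contractility measured by strain-gauge arch at 50 g tension; femoral arterial pressure and heart rate also recorded. Increasing log doses given iv at 5-min intervals, with peak responses recorded. ED50 by linear regression (mean ± SEM). Heart rate and MAP are % changes at the inotropic ED50.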

[3] = system: Canis familiaris; assay: Tested for cardiovascular contractility in anesthetized dogs; type: functional; conditions: Canis lupus familiaris
Method in brief: (§2)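 Right ventricular contractility measured by strain-gauge arch at 50 g tension; femoral arterial pressure and heart rate also recorded. Increasing log doses given iv at 5-min intervals, with peak responses recorded. ED50 by linear regression (mean ± SEM). Heart rate and MAP are % changes at the inotropic ED50.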

[4] = system: Canis familiaris; assay: Compound was evaluated for percent decrease in maximum arterial blood pressure in anesthetized dogs; type: functional, Canis lupus familiaris, Artery; parameters: scale not given: the % may be the effect or the level left
Method in brief: as §1

[5] = system: Canis familiaris; assay: Evaluated for percent increase in heart rate in anesthetized dogs; type: functional, Canis lupus familiaris
Method in brief: as §2

[6] = system: Canis familiaris; assay: Evaluated for percent decrease in maximum arterial blood pressure in anesthetized dogs; type: functional, Canis lupus familiaris
Method in brief: as §2

[7] = system: Canis familiaris; assay: Compound was tested for cardiovascular profile in conscious dogs at dose of 400 ug/kg po
[8] = system: Canis familiaris; assay: Compound was tested for cardiovascular profile in conscious dogs at dose of 100 ug/kg po
[9] = organism: Felis catus; assay: Compound was evaluated for inotropic activity in cat papillary muscles at concentration of (10e -5)M; type: functional, Papillary muscle
Method in brief: (§3)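 Isolated cat papillary muscles under 1.0 g base-line tension, field-stimulated with square-wave pulses (2.0 ms, 12/min, 20% above threshold). Equilibrated 60 min. Each muscle was checked with 10^-6 M isoproterenol for 3 min and rejected if the response was under 120% of control, then washed and stabilized 30 min. Test compound given cumulatively (10^-7–10^-4 M) at 30-min intervals; contractility increase recorded.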

[10] = system: Canis familiaris; assay: Compound was tested for cardiovascular profile in conscious dogs at dose of 500 ug/kg po; type: functional, Canis lupus familiaris, Heart
Method in brief: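 Conscious, chronically instrumented dogs fasted 18 h; drug or lactose placebo given orally in 000 gelatin capsules. Contractility index was LV dP/dt60 (first derivative of left ventricular pressure at 60 mmHg); heart rate and LV systolic pressure also monitored.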

[11] = organism: Felis catus; assay: Compound was evaluated for inotropic activity in cat papillary muscles at concentration of (10e -4)M; type: functional, Muscle tissue
Method in brief: as §3

[12] = system: Canis familiaris; assay: Compound was tested for cardiovascular profile in conscious dogs at dose of 25 ug/kg po
[13] = organism: Felis catus; assay: Compound was evaluated for inotropic activity in cat papillary muscles at concentration of (10e -6)M; type: functional, Papillary muscle
Method in brief: as §3

[14] = organism: Felis catus; assay: Compound was evaluated for inotropic activity in cat papillary muscles at concentration of (10e-6) M; type: functional, Papillary muscle
Method in brief: as §3

[15] = organism: Felis catus; assay: Compound was evaluated for inotropic activity in cat papillary muscles at concentration of (10e-5) M; type: functional, Papillary muscle
Method in brief: as §3

[16] = system: Canis familiaris; assay: Percent increase in contractility by administration of 500 ug/kg in conscious dog model; type: functional, Canis lupus familiaris
Method in brief: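 Conscious, chronically instrumented dogs fasted 18 h; drug or lactose placebo given orally in 000 gelatin capsules. Contractility index was LV dP/dt60 (first derivative of left ventricular pressure at 60 mmHg); heart rate and LV systolic pressure also monitored. Peak response generally taken 150 min post-dose; mean ± SEM of four experiments.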

[17] = Half-life measured by the effect on contractility after oral administration of 25 ug/kg in dog; conditions: in vivo, 0.025 mg/kg
[18] = Oral bioavailability determined in dog; type: ADME, organism-based, Canis lupus familiaris; conditions: in vivo
[19] = Half-life in dog; conditions: in vivo

Compound | ED50 [3] [mg/kg] | Increase [5] [%] | Decrease [6] [%] | Contractile force (% of control) [11] [%] | further results
CC1CC(=O)NN=C1c1ccc2c(c1)C(C)(C)C(=O)N2 (stereo not drawn) | 0.0032 |  |  |  | Control [1]: 150%; Control [2]: 16%; Control [4]: 26%
Cc1cc(C2=NNC(=O)CC2)cc2c1NC(=O)C2(C)C | 0.0095 | 8.5 | 17 |  | 
CN1N=C(c2ccc3c(c2)CC(=O)N3)CCC1=O | 0.271 | 11 | 7 |  | 
CCC1(C)C(=O)Nc2ccc(C3=NNC(=O)CC3C)cc21 (stereo not drawn) | 0.0148 | 11 | 20 |  | 
CCC1(CC)C(=O)Nc2ccc(C3=NNC(=O)CC3)cc21 | 0.741 | 8.9 | 7.5 |  | 
CN1C(=O)C(C)(C)c2cc(C3=NNC(=O)CC3)ccc21 | 0.052 | 8 | 13 |  | 
CCC1(C)C(=O)Nc2ccc(C3=NNC(=O)CC3)cc21 (stereo not drawn) | 0.022 | 2 | 3.1 |  | Control [7]: 149%
CN1C(=O)CCc2cc(C3=NNC(=O)CC3)ccc21 | 0.0124 | 26 | 21 |  | Control [8]: 134%
CC(=O)Nc1ccc(C2=NNC(=O)CC2)cc1 | 0.0116 | 5 | 6 | 141 | Contractility (% of control) [9]: 128%; Percent of control [10]: 132%
CC1C(=O)Nc2ccc(C3=NNC(=O)CC3)cc21 (stereo not drawn) | 0.0096 | 8 | 21.8 |  | Control [12]: 141%
CC1(C)Cc2cc(C3=NNC(=O)CC3)ccc2NC1=O | 0.021 | 8.5 | 3 |  | Percent of control [10]: 116%
CCCC1(C)C(=O)Nc2ccc(C3=NNC(=O)CC3)cc21 (stereo not drawn) | 0.0198 | 9.3 | 9.6 |  | 
CC1(C)CC(=O)Nc2ccc(C3=NNC(=O)CC3)cc21 | 0.086 | 5.9 | 15 |  | Percent of control [10]: 133%
O=C1CCC(c2ccc3c(c2)CCCC(=O)N3)=NN1 | 0.0052 | 12 | 18 | 139 | Contractility (% of control) [9]: 137%; Control [13]: 121%; Percent of control [10]: 131%
O=C1CCC(c2ccc3c(c2)CC(=O)N3)=NN1 | 0.024 | 5.6 | 4.3 | 152 | Contractility (% of control) [9]: 147%; Control [13]: 116%; Percent of control [10]: 164%
O=C1CCC(c2ccc(-n3ccnc3)cc2)=NN1 [IMAZODAN] | 0.046 | 9.5 | 18 | 173 | Contractility (% of control) [9]: 147%
CC1CC(=O)NN=C1c1ccc2c(c1)C(C)(C)C(=O)N2C (stereo not drawn) | 0.0044 | 21.4 | 26 |  | 
CC1CC(c2ccc3c(c2)C(C)(C)C(=O)N3)=NNC1=O (stereo not drawn) | 0.015 | 13 | 20 |  | 
CC(=O)Nc1ccc(C2=NNC(=O)CC2C)cc1 (stereo not drawn) | 0.002 | 11.7 | 16.6 | 216 | Control [14]: 167%; Control [12]: 170%; Control [15]: 183%
O=C1CCC(c2ccc3c(c2)CCCN3)=NN1 | 0.257 | 37 | 12 |  | 
Cc1[nH]c(=O)c(C#N)cc1-c1ccncc1 [MILRINONE] | 0.037 | 9 | 8 | 158 | Control [15]: 148%; Increase [16]: 62%; Percent of control [10]: 162%
CCC1C(=O)Nc2ccc(C3=NNC(=O)CC3)cc21 (stereo not drawn) | 0.071 | 18 | 12 |  | 
O=C1CCC(c2ccc3c(c2)CCC(=O)N3)=NN1 | 0.0033 | 18.5 | 8.7 | 154 | Contractility (% of control) [9]: 156%; Control [13]: 150%; Percent of control [10]: 157%
Cc1cc2c(cc1C1=NNC(=O)CC1)C(C)(C)C(=O)N2 | 0.04 | 7.9 | 0.5 |  | 
CC1(C)C(=O)Nc2ccc(C3=NNC(=O)CC3)cc21 [INDOLIDAN] | 0.0068 | 11.8 | 15.2 | 169 | Contractility (% of control) [9]: 164%; Control [12]: 151%; half-life [17]: > 8 h; bioavailability [18]: 100%; Control [13]: 134%; half-life [19]: 14 h

From ChEMBL document CHEMBL1123221, “Dihydropyridazinone cardiotonics: the discovery and inotropic activity of 1,3-dihydro-3,3-dimethyl-5-(1,4,5,6-tetrahydro-6-oxo-3-pyridazinyl)-2H -indol-2-one” (J Med Chem, 1986)
